# Measurements taken from ChEMBL document CHEMBL4428071 (J Med Chem, 2016).
# Active and inactive are the calls of the source. The rule behind the calls is not given here.
# Experiments:
# BaF3 [1] = assay: Antitumor activity against TEL-fused cKIT T670I mutant expressing mouse BA/F3 cells allografted in nu/nu mouse assessed as tumor growth inhibition at 50 mg/kg/day, ip administered daily for 10 days; assay type: functional; conditions: 240 h, read-out: TGI
# Procedure, shortened: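 Female nu/nu mice, 5 weeks old at purchase, given 1 million BaF3-TEL-cKIT-T670I cells in PBS/Matrigel 1:1 subcutaneously on the right flank. At tumour volume 200–400 mm3, randomised into groups of 7 and dosed IP daily for 10 days (25, 50, 100 mg/kg/d or vehicle: 0.5% methylcellulose/0.4% Tween80 in water). Tumour volume (W2×L/2) and body weight recorded daily.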
# [2] = target: T1, Mast/stem cell growth factor receptor Kit (Homo sapiens, UniProt P10721, T670I); assay: Inhibition of cKIT T670I mutant autophosphorylation at Y823 in human GIST-5R cells at 0.1 to 3 uM after 1 hr by Western blot analysis; assay type: cell-based
# T1 sequence (P10721 26-976 T670I limits assumed): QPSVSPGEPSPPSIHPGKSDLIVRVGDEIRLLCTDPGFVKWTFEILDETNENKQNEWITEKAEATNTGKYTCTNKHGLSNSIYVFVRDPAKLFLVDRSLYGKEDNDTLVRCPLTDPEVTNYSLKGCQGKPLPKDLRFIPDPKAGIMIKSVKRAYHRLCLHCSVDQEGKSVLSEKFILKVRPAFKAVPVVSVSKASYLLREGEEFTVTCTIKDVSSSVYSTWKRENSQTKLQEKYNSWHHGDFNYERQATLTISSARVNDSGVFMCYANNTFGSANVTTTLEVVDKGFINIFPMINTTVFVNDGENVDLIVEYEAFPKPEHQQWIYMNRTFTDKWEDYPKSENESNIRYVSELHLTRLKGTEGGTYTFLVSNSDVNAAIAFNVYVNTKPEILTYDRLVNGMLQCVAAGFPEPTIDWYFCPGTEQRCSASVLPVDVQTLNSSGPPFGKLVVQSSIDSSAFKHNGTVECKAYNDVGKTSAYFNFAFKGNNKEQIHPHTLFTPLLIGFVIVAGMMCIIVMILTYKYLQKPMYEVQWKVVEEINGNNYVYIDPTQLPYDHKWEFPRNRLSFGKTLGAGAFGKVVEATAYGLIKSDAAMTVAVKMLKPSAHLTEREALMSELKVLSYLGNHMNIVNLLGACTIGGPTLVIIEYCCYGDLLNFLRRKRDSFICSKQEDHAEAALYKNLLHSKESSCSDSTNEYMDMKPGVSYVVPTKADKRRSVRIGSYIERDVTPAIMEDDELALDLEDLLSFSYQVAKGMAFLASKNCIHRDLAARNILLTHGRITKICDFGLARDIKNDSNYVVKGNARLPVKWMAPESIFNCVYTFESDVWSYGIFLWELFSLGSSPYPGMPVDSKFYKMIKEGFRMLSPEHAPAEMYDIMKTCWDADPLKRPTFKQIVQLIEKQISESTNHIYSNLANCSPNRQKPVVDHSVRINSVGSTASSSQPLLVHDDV
# Procedure, shortened: (§1)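 GIST-T1 or GIST-5R cells in DMEM with 10% FBS were treated with serially diluted compound for 1 h. Cells were then lysed and analysed by western blotting.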
# [3] = tested on: Mast/stem cell growth factor receptor Kit (Homo sapiens), P10721 [T670I]; assay: Inhibition of partial length human cKIT T670I mutant expressed in bacterial expression system assessed as activity remaining at 1 uM by kinome scan assay
# Mast/stem cell growth factor receptor Kit (Homo sapiens), P10721 [T670I], sequence (P10721 whole entry T670I): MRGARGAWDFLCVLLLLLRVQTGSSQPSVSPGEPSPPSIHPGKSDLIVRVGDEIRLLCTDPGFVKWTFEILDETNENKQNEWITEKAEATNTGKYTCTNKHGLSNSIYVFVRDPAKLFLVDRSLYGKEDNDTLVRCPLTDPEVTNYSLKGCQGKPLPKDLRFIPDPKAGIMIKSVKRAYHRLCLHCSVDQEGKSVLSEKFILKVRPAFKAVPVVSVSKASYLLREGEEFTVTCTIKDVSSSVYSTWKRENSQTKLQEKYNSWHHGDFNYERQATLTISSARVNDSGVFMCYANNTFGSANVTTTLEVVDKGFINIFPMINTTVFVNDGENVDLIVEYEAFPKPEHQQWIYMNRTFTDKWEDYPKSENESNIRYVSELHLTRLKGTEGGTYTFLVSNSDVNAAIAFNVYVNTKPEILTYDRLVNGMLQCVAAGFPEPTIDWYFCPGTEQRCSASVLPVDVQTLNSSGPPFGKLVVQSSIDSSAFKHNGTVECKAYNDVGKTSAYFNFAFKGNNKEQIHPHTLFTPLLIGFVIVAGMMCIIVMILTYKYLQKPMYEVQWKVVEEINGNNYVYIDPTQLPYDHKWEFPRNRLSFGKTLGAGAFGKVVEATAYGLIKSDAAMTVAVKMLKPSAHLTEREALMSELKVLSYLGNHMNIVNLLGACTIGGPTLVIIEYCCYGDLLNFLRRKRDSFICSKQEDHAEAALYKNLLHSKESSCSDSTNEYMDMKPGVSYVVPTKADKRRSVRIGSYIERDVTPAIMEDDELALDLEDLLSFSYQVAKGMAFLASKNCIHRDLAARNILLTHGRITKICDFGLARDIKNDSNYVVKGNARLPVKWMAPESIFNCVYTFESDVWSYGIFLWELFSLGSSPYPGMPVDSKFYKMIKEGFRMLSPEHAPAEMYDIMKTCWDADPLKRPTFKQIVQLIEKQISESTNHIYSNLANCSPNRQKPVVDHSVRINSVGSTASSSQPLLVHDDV
# [4] = target: Cyclin-dependent kinase-like 2 (Homo sapiens) (UniProt Q92772); assay: Inhibition of partial length human CDKL2 expressed in bacterial expression system assessed as activity remaining at 1 uM by kinome scan assay
# Cyclin-dependent kinase-like 2 (Homo sapiens), sequence (Q92772 whole entry): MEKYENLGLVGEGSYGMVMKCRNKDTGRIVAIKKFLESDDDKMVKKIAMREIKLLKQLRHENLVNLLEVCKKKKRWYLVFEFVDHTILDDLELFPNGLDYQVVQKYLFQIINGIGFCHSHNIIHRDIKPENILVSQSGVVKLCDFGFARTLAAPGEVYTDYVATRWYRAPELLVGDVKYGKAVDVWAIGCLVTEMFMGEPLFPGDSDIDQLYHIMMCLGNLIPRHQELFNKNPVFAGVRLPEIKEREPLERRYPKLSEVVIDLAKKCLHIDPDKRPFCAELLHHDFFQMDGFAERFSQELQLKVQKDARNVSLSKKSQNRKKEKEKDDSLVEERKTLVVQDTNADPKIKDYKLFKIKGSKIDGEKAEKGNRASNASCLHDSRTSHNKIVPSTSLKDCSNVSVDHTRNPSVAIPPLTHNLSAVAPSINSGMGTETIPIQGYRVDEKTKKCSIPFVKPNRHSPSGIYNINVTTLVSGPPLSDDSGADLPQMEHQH
# [5] = Apparent clearance in Sprague-Dawley rat at 1 mg/kg, iv measured up to 8 hrs post dosing; assay type: ADME, organism-based; conditions: in vivo, read-out: CL(app) (converted)
# Procedure, shortened: (§2)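 Male Sprague-Dawley rats, 8 weeks old, fasted overnight; iv dosing from a 1 mg/mL solution in 5% DMSO/40% PEG400/55% saline. Jugular-vein blood (~0.2 mL, heparinised) taken at 1, 5, 15, 30 min and 1, 2, 4, 6, 8 h; plasma held at -80 °C until analysis; n=3.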
# [6] = target: T2, Mast/stem cell growth factor receptor Kit (Homo sapiens, UniProt P10721); assay: Ratio of sunitinib IC50 to compound IC50 for TEL-fused cKIT (unknown origin) expressed in mouse BA/F3 cells; assay type: cell-based
# T2 sequence (P10721 whole entry, the tested form may be a part): as the sequence (P10721 whole entry T670I) above, with I670T counted along it
# [7] = AUC (0 to t) in Sprague-Dawley rat at 1 mg/kg, iv measured up to 8 hrs post dosing; assay type: ADME, organism-based; design: time < 8 hr, dose 1 mg/kg, route intravenous; conditions: in vivo; procedure, shortened: as §2
# [8] = target: Vascular endothelial growth factor receptor 3 (Homo sapiens) (UniProt P35916); assay: Inhibition of partial length human FLT4 expressed in bacterial expression system assessed as activity remaining at 1 uM by kinome scan assay
# [9] = target: T2, Mast/stem cell growth factor receptor Kit; assay: Inhibition of wild type cKIT in human GIST-T1 cells assessed as downregulation of S6 phosphorylation at S235/236 after 1 hr by Western blot analysis; assay type: cell-based
# Procedure, shortened: (§3)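 GIST-T1 cells in DMEM with 10% FBS were exposed to serially diluted compound for 1 h, then lysed. Lysates were analysed by western blot with phospho-specific antibodies against AKT (Ser473), ERK1/2 (Thr202/Tyr204) and S6 ribosomal protein (Ser235/236), each alongside its total protein.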
# [10] = Cytotoxicity mouse BA/F3 cells assessed as cell growth inhibition after 72 hrs by cell titer-glo assay; assay type: cell-based, BaF3
# Procedure, shortened: (§4)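 Cells seeded at 3000 per well and exposed to serial compound dilutions for 72 h. Viability read by CellTiter-Glo luminescence and normalised to DMSO controls; mean of three independent measurements. BaF3 lines kept IL-3-free in RPMI 1640/10% FBS after retroviral transduction and puromycin selection. GIST lines grown in DMEM/10% FBS.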
# BaF3 [11] = assay: Induction of apoptosis in mouse BA/F3 cells harboring TEL-fused cKIT T670I mutant allografted in nu/nu mouse at 25 to 100 mg/kg, ip administered daily for 10 days by TUNEL staining based microscopic analysis; assay type: functional, organism-based
# Procedure, shortened: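 Tumour sections from the daily-IP, 10-day BaF3-TEL-cKIT-T670I xenograft study were deparaffinised and digested with proteinase K for 15 min at RT. Peroxidase blocked in 3% H2O2/methanol. TdT reaction 1 h at 37 °C, converter-POD 30 min at 37 °C, DAB ~8 min, haematoxylin counterstain.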
# BaF3 [12] = assay: Antiproliferative against mouse BA/F3 cells harboring TEL-fused cKIT T670I mutant allografted in nu/nu mouse assessed as tumor growth inhibition at 25 to 100 mg/kg, ip administered daily for 10 days by Ki-67 staining based microscopic analysis; assay type: functional, organism-based
# Procedure, shortened: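 Tumours from BaF3-TEL-cKIT-T670I subcutaneous xenografts in nu/nu mice after 10 days of daily IP dosing (25–100 mg/kg/d). Sections underwent citrate pH 6.0 microwave antigen retrieval and casein block, then anti-Ki-67 mouse mAb 1:50 overnight at 4 °C. Detection with DAB and haematoxylin counterstain.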
# [13] = target: T2, Mast/stem cell growth factor receptor Kit; assay: Inhibition of wild type cKIT in human GIST-T1 cells assessed as downregulation of AKT phosphorylation at S473 after 1 hr by Western blot analysis; assay type: cell-based; procedure, shortened: as §3
# [14] = target: T2, Mast/stem cell growth factor receptor Kit; assay: Inhibition of wild type cKIT in human GIST-T1 cells assessed as cell growth inhibition after 72 hrs by cell titer-glo assay; assay type: cell-based
# Procedure, shortened: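 GIST-T1 cells (cKIT wt) grown in DMEM with 10% FBS and 1% penicillin/streptomycin at 37 °C, 5% CO2. Viability read by CellTiter-Glo luminescence and normalized to DMSO controls. GI50 taken from the mean of three independent measurements.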
# [15] = target: Receptor-type tyrosine-protein kinase FLT3 (Homo sapiens) (UniProt P36888); assay: Inhibition of partial length human FLT3 expressed in bacterial expression system assessed as activity remaining at 1 uM by kinome scan assay
# Receptor-type tyrosine-protein kinase FLT3 (Homo sapiens), sequence (P36888 whole entry): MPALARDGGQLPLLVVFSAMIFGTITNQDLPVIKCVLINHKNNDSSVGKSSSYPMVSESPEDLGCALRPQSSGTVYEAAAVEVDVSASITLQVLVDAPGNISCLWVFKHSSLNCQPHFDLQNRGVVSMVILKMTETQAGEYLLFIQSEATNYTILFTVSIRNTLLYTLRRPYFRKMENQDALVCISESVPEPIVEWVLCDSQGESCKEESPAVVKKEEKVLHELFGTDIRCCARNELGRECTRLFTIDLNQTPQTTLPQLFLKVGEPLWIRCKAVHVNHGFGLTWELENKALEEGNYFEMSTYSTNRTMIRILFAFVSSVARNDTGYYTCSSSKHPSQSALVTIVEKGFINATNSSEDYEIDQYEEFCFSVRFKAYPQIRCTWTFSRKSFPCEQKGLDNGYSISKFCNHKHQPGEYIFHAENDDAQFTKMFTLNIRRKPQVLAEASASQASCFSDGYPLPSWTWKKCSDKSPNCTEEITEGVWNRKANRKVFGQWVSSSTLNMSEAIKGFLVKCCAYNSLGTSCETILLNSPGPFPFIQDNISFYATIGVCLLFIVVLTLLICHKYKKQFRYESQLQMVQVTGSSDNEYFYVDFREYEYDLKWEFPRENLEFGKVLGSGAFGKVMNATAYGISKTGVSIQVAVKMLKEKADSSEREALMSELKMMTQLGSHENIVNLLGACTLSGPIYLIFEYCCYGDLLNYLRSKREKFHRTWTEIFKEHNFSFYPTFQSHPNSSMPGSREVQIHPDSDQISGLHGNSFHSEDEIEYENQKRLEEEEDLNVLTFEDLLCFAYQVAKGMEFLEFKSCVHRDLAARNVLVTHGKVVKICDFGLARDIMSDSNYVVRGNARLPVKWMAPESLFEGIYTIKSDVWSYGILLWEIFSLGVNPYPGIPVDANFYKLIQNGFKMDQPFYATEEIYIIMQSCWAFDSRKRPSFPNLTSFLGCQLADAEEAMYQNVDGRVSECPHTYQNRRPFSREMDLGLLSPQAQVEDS
# [16] = target: Proto-oncogene tyrosine-protein kinase receptor Ret (Homo sapiens) (UniProt P07949); assay: Inhibition of partial length human RET expressed in bacterial expression system assessed as activity remaining at 1 uM by kinome scan assay
# Proto-oncogene tyrosine-protein kinase receptor Ret (Homo sapiens), sequence (P07949 whole entry): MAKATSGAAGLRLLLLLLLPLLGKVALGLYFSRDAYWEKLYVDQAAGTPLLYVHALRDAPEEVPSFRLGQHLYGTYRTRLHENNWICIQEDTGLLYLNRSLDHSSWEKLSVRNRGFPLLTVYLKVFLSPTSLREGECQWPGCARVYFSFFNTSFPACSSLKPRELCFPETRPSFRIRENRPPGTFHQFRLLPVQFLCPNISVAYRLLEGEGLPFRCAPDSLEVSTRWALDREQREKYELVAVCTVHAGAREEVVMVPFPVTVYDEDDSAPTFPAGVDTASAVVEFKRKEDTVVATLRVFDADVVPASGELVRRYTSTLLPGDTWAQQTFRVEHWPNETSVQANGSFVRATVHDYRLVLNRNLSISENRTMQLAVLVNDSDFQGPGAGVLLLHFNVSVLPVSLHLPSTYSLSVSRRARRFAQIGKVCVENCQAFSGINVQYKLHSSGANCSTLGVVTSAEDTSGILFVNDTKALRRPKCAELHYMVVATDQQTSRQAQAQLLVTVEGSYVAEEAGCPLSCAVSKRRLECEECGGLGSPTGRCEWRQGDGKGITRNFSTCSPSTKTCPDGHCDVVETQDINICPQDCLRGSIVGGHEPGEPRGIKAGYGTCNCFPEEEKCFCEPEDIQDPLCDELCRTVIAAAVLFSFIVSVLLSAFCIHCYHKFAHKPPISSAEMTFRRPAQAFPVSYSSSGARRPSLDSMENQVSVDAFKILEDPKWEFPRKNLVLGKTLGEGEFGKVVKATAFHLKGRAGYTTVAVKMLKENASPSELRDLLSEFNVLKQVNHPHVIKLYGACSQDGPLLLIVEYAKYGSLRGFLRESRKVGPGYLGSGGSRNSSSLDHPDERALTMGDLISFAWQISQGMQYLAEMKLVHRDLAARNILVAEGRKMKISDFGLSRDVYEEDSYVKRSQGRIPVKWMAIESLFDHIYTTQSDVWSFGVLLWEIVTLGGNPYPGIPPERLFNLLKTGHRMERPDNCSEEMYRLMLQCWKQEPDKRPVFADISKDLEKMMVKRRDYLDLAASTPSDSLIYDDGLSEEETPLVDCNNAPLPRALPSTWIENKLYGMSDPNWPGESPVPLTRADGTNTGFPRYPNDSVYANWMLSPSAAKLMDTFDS
# [17] = MRT (0 to infinity) in Sprague-Dawley rat at 1 mg/kg, iv measured up to 8 hrs post dosing; assay type: ADME, organism-based; conditions: in vivo
# Procedure, shortened: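 Male Sprague-Dawley rats, 8 weeks old, fasted overnight, dosed at 1 mg/kg iv from a 1 mg/mL stock in 5% DMSO/40% PEG400/55% saline. About 0.2 mL jugular blood taken into heparin at 1 min to 8 h. Plasma held at -80 °C until analysis. n = 3, mean reported.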
# [18] = tested on: Mast/stem cell growth factor receptor Kit (Homo sapiens), P10721 [V654A]; assay: Inhibition of TEL-fused cKIT V654A mutant (unknown origin) expressed in mouse BA/F3 cells assessed as cell growth inhibition after 72 hrs by cell titer-glo assay; assay type: cell-based; procedure, shortened: as §4
# Mast/stem cell growth factor receptor Kit (Homo sapiens), P10721 [V654A], sequence (P10721 whole entry V654A, the tested form may be a part): as the sequence (P10721 whole entry T670I) above, with V654A, I670T counted along it
# [19] = Half life in Sprague-Dawley rat at 1 mg/kg, iv measured up to 8 hrs post dosing; assay type: ADME, organism-based; conditions: in vivo; procedure, shortened: as §2
# [20] = target: T2, Mast/stem cell growth factor receptor Kit; assay: Inhibition of TEL-fused cKIT (unknown origin) expressed in mouse BA/F3 cells assessed as cell growth inhibition after 72 hrs by cell titer-glo assay; assay type: cell-based
# [21] = target: T2, Mast/stem cell growth factor receptor Kit; assay: Inhibition of partial length human cKIT expressed in bacterial expression system assessed as activity remaining at 1 uM by kinome scan assay
# [22] = target: T1, Mast/stem cell growth factor receptor Kit; assay: Inhibition of cKIT T670I mutant autophosphorylation at Y719 in human GIST-5R cells at 0.1 to 3 uM after 1 hr by Western blot analysis; assay type: cell-based; procedure, shortened: as §1
compound,measurement,setting,value
CCC(=O)NCC1CCN(c2ccc(NC(=O)Nc3cccc(Oc4ccnc5cc(OC)c(OC)cc45)c3)cc2C(F)(F)F)CC1,inhibition in vivo at 50 mg/kg/day,BaF3 [1],37.1%
same,EC50,[2],< 100 nM
same,Activity,[3],< 1%
same,Activity,[4],0%
same,clearance,[5],46 mL/min/kg
same,Ratio IC50,[6],2
same,AUCt,[7],377 ng·h/mL
same,Activity,[8],0%
same,EC50,[9],< 100 nM
same,GI50 at 72 h,[10],> 10 µM
same,Activity,BaF3 [11],Active
same,TGI,BaF3 [12],Active
same,EC50,[13],< 100 nM
same,GI50,[14],4 nM
same,Activity,[15],0.85%
same,Activity,[16],0%
same,MRT inf,[17],46.8 min
same,GI50,[18],320 nM
same,half-life,[19],122 min
same,GI50,[20],57 nM
same,Activity,[21],< 1%
same,EC50,[22],< 100 nM
